Screening data deposited in PubChem by Broad Institute.
A selection: hits, their analogues and other compounds. The true share with any hit is near 5.8%.
Pf Dd2 inh: blocks growth of Plasmodium falciparum Dd2 parasites | activity change, % at 10 µM | 94,000 tested, 2.3% active | P. falciparum Dd2 growth, SYBR Green, 72 h; hits give low values; in the data active means activity change below about -80%
KDM4C inh: blocks human GASC-1 (KDM4C) demethylase activity; 96,000 tested, 0.15% active; AID 720574; inhibition, % at 12.5 µM; GST-KDM4C 2-372, H3K9me3 peptide, LANCE TR-FRET;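 active means mean replicate inhibition above about 25%, with at least 55% of replicates also reaching it, limit read from the data, passing the limit was not always enough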
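System – N-terminal GST-fused human GASC-1 (KDM4C) fragment, residues 2-372 · Input – enzyme final amount 10 nM · Technique – LANCE TR-FRET, Eu antibody, ULight-streptavidin, EDTA, ex 340 nm, em 618/671 nm · Medium – HEPES buffer, pH 7.5, plus ascorbate · Incubation – enzyme reaction 30 min, then detection 60 min, both room temperature · Reagent – H3K9me3 peptide with Fe(II)/2OG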
IDH1 R132H inh: IDH1 R132H (human) inhibition; O75874; IDH1 R132H reductase, diaphorase/resazurin fluorescence, 60 min; inhibition, % at 10 µM; 70,000 tested, 0.18% active; AID 624101; in the data active means inhibition above about 34%
Target sequence (O75874 whole entry R132H): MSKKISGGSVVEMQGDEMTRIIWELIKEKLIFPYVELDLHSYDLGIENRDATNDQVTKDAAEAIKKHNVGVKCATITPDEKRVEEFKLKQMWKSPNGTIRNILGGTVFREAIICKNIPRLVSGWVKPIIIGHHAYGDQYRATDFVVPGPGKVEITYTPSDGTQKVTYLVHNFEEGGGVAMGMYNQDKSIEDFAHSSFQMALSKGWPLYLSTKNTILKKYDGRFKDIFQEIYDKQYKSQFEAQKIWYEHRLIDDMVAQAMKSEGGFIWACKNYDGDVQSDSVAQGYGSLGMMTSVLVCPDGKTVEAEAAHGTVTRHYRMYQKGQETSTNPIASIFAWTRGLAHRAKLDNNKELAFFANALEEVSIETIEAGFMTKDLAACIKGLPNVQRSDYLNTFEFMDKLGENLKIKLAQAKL
Tcruzi prolif: inhibitors of T. cruzi proliferation; inhibition, % at 8.34 µM; AID 624255; 77,000 tested, 5.9% active; T. cruzi beta-gal in NIH3T3, GalScreen luminescence, 90 h;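 active means mean inhibition above about 93%, with at least 55% of replicates each passing it, limit read from the data, passing the limit was not always enough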
Of the large screens only hits and unclear results are named; the others gave an inactive call; ! = not active in a repeat.

CO[C@@H]1CN(C)C(=O)c2cc(NC(=O)Cc3ccccc3)ccc2OC[C@H](C)N(C(=O)c2ccccc2F)C[C@@H]1C	Pf Dd2 inh -82
C[C@@H]1CCCCO[C@@H](CN(C)C(=O)C2CCCCC2)[C@@H](C)CN([C@@H](C)CO)C(=O)c2cc(NC(=O)Nc3ccc(F)cc3)ccc2O1	none (no result: IDH1 R132H inh)
C[C@H]1CN([C@@H](C)CO)C(=O)c2cccc(NC(=O)CCCCCC(=O)Nc3ccccc3N)c2O[C@@H]1CN(C)Cc1ccncc1	none (no result: Tcruzi prolif)
COc1cccc(S(=O)(=O)N2C[C@@H]3N[C@H](C2)C3c2ccc(-c3cccc(C)c3)cc2)c1 (some centres not stated)	none (no result: IDH1 R132H inh, Tcruzi prolif)
Cc1ccc(S(=O)(=O)N(C)C[C@@H]2OCc3ccccc3-c3c(n(C)c4ccccc34)C(=O)N([C@H](C)CO)C[C@H]2C)cc1	Pf Dd2 inh -82
COc1ccc(C#Cc2ccc([C@H]3[C@@H](CO)N4CCCCN(C(=O)Nc5ccccc5F)C[C@H]34)cc2)cc1	none (no result: IDH1 R132H inh)
C[C@@H]1CN([C@@H](C)CO)C(=O)c2cccc(NC(=O)CCCCCC(=O)Nc3ccccc3N)c2O[C@@H]1CN(C)C(=O)Nc1cccc2ccccc12	Pf Dd2 inh -88 (no result: IDH1 R132H inh, Tcruzi prolif)
COc1ccc(-c2ccc(C3[C@@H]4CN(S(=O)(=O)c5cccc(C)c5)C[C@H]3N4)cc2)cc1 (some centres not stated)	Pf Dd2 inh -86! (no result: IDH1 R132H inh, Tcruzi prolif)
CNC[C@@H]1OCCCC[C@H](C)Oc2ccc(N)cc2C(=O)N([C@@H](C)CO)C[C@H]1C	none (no result: KDM4C inh)
C[C@H](CO)N1C[C@H](C)[C@H](CN(C)C(=O)c2ccccn2)Oc2cc(C#Cc3ccccc3)ccc2S1(=O)=O	none (no result: KDM4C inh)
COc1ccc(CN(C)C[C@@H]2OCCCC[C@@H](C)Oc3ccc(NS(=O)(=O)c4ccccc4)cc3C(=O)N([C@H](C)CO)C[C@@H]2C)cc1	none (no result: IDH1 R132H inh)
C[C@@H]1CCCCO[C@H](CN(C)C(=O)C2CCCCC2)[C@@H](C)CN([C@@H](C)CO)C(=O)c2cc(NC(=O)Nc3ccc(F)cc3)ccc2O1	Pf Dd2 inh -90
O=C(Nc1ccccc1F)N1CCCCN2[C@@H](CO)[C@@H](c3ccc(C#Cc4ccccc4)cc3)[C@@H]2C1	Pf Dd2 inh -89 (no result: IDH1 R132H inh)
Cc1ccc(S(=O)(=O)NCC[C@H]2CC[C@@H](NC(=O)CC3CC3)[C@H](CO)O2)cc1	none
CCCNC(=O)C[C@H]1C[C@@H]2c3cc(NC(=O)Nc4ccc(F)cc4)ccc3O[C@@H]2[C@@H](CO)O1	none
Cc1ccc(S(=O)(=O)N(C)C[C@H]2Oc3cc(C#Cc4ccncc4)ccc3S(=O)(=O)N([C@H](C)CO)C[C@@H]2C)cc1	Pf Dd2 inh -81
Cc1ccc(S(=O)(=O)N(C)C[C@H]2Oc3c(NC(=O)CCCCCC(=O)Nc4ccccc4N)cccc3C(=O)N([C@@H](C)CO)C[C@H]2C)cc1	Pf Dd2 inh -91.4 (no result: Tcruzi prolif)
COc1ccc(S(=O)(=O)N(C)C[C@@H]2OCCCC[C@H](C)Oc3ccc(NC(=O)c4ccccc4)cc3C(=O)N([C@@H](C)CO)C[C@H]2C)cc1	Pf Dd2 inh -84.2
CCC(=O)Nc1ccc2c(c1)C(=O)N(C)[C@@H]1CC[C@@H](CC(=O)NCCc3ccccc3)O[C@@H]1CO2	KDM4C inh inconclusive (no result: IDH1 R132H inh)
CCCN(C)C[C@H]1OCCCC[C@@H](C)Oc2ccc(NC(=O)c3ccncc3)cc2C(=O)N([C@@H](C)CO)C[C@H]1C	Pf Dd2 inh -87.7 (no result: IDH1 R132H inh)
CCS(=O)(=O)N1Cc2cc(C(=O)O)nc(-c3cccc(-c4ccc(C#N)cc4)c3)c2[C@@H]1CCO	none (no result: KDM4C inh, IDH1 R132H inh, Tcruzi prolif)
O=C(C1CC1)N1[C@H](CO)[C@H]2c3ccccc3NC[C@H]21	none (no result: IDH1 R132H inh)
C[C@H]1CCCCO[C@H](CN(C)Cc2ccc(C(F)(F)F)cc2)[C@@H](C)CN([C@@H](C)CO)C(=O)c2cc(NC(=O)CCCN(C)C)ccc2O1	Pf Dd2 inh -86 (no result: IDH1 R132H inh)
C[C@H](CO)N1C[C@H](C)[C@H](CN(C)S(=O)(=O)c2cccs2)Oc2ccc(NC(=O)Cc3cn(C)c4ccccc34)cc2C1=O	Pf Dd2 inh -86
C[C@@H]1CN([C@H](C)CO)C(=O)c2cc(NC(=O)NC3CCCCC3)ccc2O[C@@H](C)CCCCO[C@H]1CN(C)C(=O)Nc1ccc(C(F)(F)F)cc1	none (no result: Pf Dd2 inh, Tcruzi prolif)
C[C@@H]1CN([C@@H](C)CO)C(=O)c2cccc(NC(=O)CCCCCC(=O)Nc3ccccc3N)c2O[C@@H]1CN(C)S(=O)(=O)c1ccccc1	Pf Dd2 inh -89.5 (no result: IDH1 R132H inh, Tcruzi prolif)
COc1ccc(-c2nnc3c4ccccc4c(C)nn23)cc1S(=O)(=O)NC(C)c1ccccc1 (configuration not stated)	none (no result: Pf Dd2 inh, KDM4C inh, Tcruzi prolif)
